In the library only some 3.8% were active in any assay of this set; here they are far more common.
FN deposit inh: fibronectin deposition inhibition; AH1F fibroblasts, Alexa488-fibronectin deposition fluorescence, overnight; 350,000 tested, 0.086% active; inhibition, % at 12.6 µM;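 active = mean inhibition across replicates of 30% or more, regardless of how many single replicates reach that level; inconclusive = mean under 30% yet at least half of replicates reach 30%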
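material = AH1F fibroblast monolayer depositing Alexa488-labelled fibronectin into matrix | amount = 10000 AH1F cells/well | buffer or medium = DMEM plus 2% serum, read in PBS | incubation = 1 h cell adhesion before compound, then overnight fibronectin incubation | detection = fluorescence at 485 nm excitation, 525 nm emission | evaluation = percent inhibition as loss of matrix-bound fibronectin fluorescence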
ARNT TACC3 PPI: ARNT/TACC3 interaction disruption | Q9Y6A5 | AID 623870 | AlphaScreen His-ARNT PAS-B/GST-TACC3 binding, luminescence; TACC3 fragment carries E629A point mutation | 390,000 tested, 0.66% active | inhibition, % at 9.99 µM;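 active = mean inhibition of replicates at least 50% and at least half of replicates each reaching 50%; inconclusive = half or more replicates reach 50% but mean below 50%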
Xi reactivation: reactivates the inactive X chromosome in mouse fibroblasts. XiGFP mouse fibroblasts, % GFP-positive cells imaging, 3 d; cells co-treated with 5-aza-dC sensitizer; scaled so ellipticine positive control = 100%. activation, % at 7.58 µM. 360,000 tested, 0.055% active. AID 743238;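 active = mean normalized replicate activation at least 10% and every replicate at or above 10%; inconclusive = only one of the two criteria met; inactive = mean below 10% and not all replicates reach 10%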
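System: XiGFP fibroblasts, SV40-immortalized. Medium: DMEM plus 5-aza-dC sensitizer. Doses: single point. Timing: 3 d treatment, 15 min room-temperature fixation. Control set: ellipticine 6 µM.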
DENV2 CPE: DENV2-induced cell death inhibition | DENV2-infected cells, cytopathic effect rescue, plate reader | CPE inhibition, % at 9.99 µM | 350,000 tested, 1.7% active; in the data active = CPE inhibition above about 20%, passing the limit was not always enough; inconclusive = no clear call, values can overlap the other calls; tested in BHK-21 cells
SIRT5 block: sirtuin-5 (human) deacylase inhibition; Purified SirT5, succinyl-peptide AMC, trypsin-coupled fluorescence; inhibition, % at 15 µM; 330,000 tested, 1.1% active; in the data active = inhibition above about 15%; inconclusive = no clear call, values can overlap the other calls
Target sequence (Q9NXA8 whole entry, looked up): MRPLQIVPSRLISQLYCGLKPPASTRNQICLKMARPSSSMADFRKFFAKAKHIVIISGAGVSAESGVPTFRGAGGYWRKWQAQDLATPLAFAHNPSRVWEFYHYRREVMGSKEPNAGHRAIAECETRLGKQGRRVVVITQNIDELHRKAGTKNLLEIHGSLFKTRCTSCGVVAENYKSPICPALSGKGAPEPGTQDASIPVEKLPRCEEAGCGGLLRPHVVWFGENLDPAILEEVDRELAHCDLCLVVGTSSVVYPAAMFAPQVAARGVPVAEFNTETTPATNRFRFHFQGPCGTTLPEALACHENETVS
FGF22 binding: FGF22 (human) thermal shift binding | 340,000 tested, 1.5% active | AID 651658 | Q9HCT0 | recombinant FGF22 thermal shift, SYPRO orange fluorescence; percent of sucrose octasulfate shift, DMSO zero | activity (Tm shift, normalised), % at 9.99 µM;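 active = mean Tm shift, scaled 0 neutral to 100 positive control, at about 1.3% or above, every replicate too, limit read from the data; inconclusive = no clear call, values can overlap the other calls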
Target sequence (Q9HCT0 whole entry, looked up): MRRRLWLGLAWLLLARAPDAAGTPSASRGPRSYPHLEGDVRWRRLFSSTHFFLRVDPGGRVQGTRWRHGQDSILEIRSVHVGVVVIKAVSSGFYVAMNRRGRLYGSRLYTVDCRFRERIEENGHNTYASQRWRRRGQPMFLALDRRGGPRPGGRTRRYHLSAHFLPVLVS
A number is an active result; . = inactive; ? = inconclusive; / = no result given; ! = not active in a repeat.

SMILES	FN deposit inh	ARNT TACC3 PPI	Xi reactivation	DENV2 CPE	SIRT5 block	FGF22 binding
CC1=C(C(=O)N(C)C)CC(CC(=O)NCc2ccco2)C(=O)N1Cc1ccccc1 (configuration not stated)	.	/	.	.	16	.
CCOc1ccccc1NC(=O)NCc1cccnc1	.	.	.	.	.	42.9
O=C1CSC(=S)N1N=Cc1ccc(Cl)s1	.	61	.	.	.	.
Cc1noc(C)c1NC(=O)Nc1cccc2c1O[C@H](CN(C)C)[C@@H](C)CN([C@H](C)CO)C2=O	/	.	.	.	.	.
Cc1noc(C)c1NC(=O)Nc1ccc2c(c1)C(=O)N([C@@H](C)CO)C[C@@H](C)[C@@H](CN(C)Cc1ccccc1)OCCCC[C@@H](C)O2	.	.	.	89	.	/
Cc1noc(C)c1S(=O)(=O)Nc1cccc2c1O[C@@H](CN(C)Cc1ccc(Cl)c(Cl)c1)[C@@H](C)CN([C@@H](C)CO)C2=O	/	.	.	.	.	.
C[C@@H]1CCCCO[C@H](CN(C)CC2CC2)[C@H](C)CN([C@@H](C)CO)C(=O)c2cc(NC(=O)Nc3ccc4c(c3)OCO4)ccc2O1	.	.	.	.	.	.
CN1C(=O)c2cc(NC(=O)c3cccs3)ccc2OC[C@@H]2O[C@H](CC(=O)O)CC[C@@H]21	.	.	.	.	.	.
Cc1noc(C)c1NC(=O)N(C)C[C@H]1OCCCC[C@@H](C)Oc2ccc(NC(=O)Nc3ccccc3)cc2C(=O)N([C@@H](C)CO)C[C@H]1C	/	.	.	.	/	.
FC(F)Sc1ccc(NC(=S)NC(c2ccccc2)c2ccccc2)cc1	.	.	.	.	.	.
COc1cccc(C(=O)Nc2ccc3c(c2)C(=O)N(C)[C@@H]2CC[C@@H](CC(=O)NCc4ccc(F)cc4)O[C@H]2CO3)c1	.	.	.	/	/	.
COC(=O)[C@]1(C)CCC[C@@]2(C)C3CC[C@@]4(C)C[C@]3(CCC21)CC(=O)N4 (some centres not stated)	.	.	.	.	/	.
CCC(=O)N1CCCCN2[C@@H](CO)[C@H](c3ccc(-c4ccc(F)cc4)cc3)[C@@H]2C1	/	.	.	25	.	.
O=S(=O)(Nc1cc(Sc2ncn[nH]2)c(O)c2ccccc12)c1ccccc1	.	/	.	.	.	42.9
C[C@H]1CN([C@@H](C)CO)S(=O)(=O)c2ccc(Br)cc2O[C@@H]1CN(C)S(=O)(=O)c1ccccc1F	.	/	.	35.6!	.	.
Cc1ccc(S(=O)(=O)Nc2ccc3c(c2)C(=O)N([C@@H](C)CO)C[C@@H](C)[C@H](CN(C)C(=O)Nc2ccc(C(F)(F)F)cc2)OCCCC[C@@H](C)O3)cc1	.	.	.	?	.	.
C[C@H](NC(=O)C[C@H]1CC[C@H]2[C@@H](COC[C@@H](O)CN2Cc2ccc(C(F)(F)F)cc2)O1)c1ccccc1	.	.	.	.	.	.
CN(C)C(/C=C/Nc1ccc(C#N)cc1)=C(C#N)C#N	/	.	/	/	/	/
COc1ccc(CCNC(=S)Nc2ccc(OC)cc2)cc1	.	/	.	/	/	/
CC(C)NC(=O)Nc1ccc2c(c1)C(=O)N([C@H](C)CO)C[C@@H](C)[C@H](CN(C)Cc1ccccc1)O2	/	.	.	43	.	.
O=C(c1cnccn1)N1CC(=O)N2[C@H](CO)[C@H](c3ccc(-c4cccc(F)c4)cc3)[C@H]2C1	.	/	.	?	/	.
COc1cccc(C(=O)Nc2ccc3c(c2)C(=O)N(C)C[C@@H](OC)[C@@H](C)CN[C@H](C)CO3)c1	.	.	.	.	.	.
COC(=O)[C@]1(C)N[C@H](CN(C)C(=O)c2ccccc2)[C@@H]2C(=O)N(C)C(=O)[C@@H]21	.	.	.	.	33.5	.
Cc1[nH][nH]c(=O)c1C=NCc1ccc(Cl)cc1	.	.	.	.	.	43.4
C/C(=N\NC(=O)c1cccc(Br)c1)c1ccccn1	.	45	.	.	.	.
SMILES	FN deposit inh	ARNT TACC3 PPI	Xi reactivation	DENV2 CPE	SIRT5 block	FGF22 binding
C#CCOCCOCCOCCNc1nc(N2CCN(C(=O)C([C@@H](C)O)n3cc([C@@H](N)CCCCN)nn3)CC2)nc(N2CCN(C(=O)[C@H](CO)n3cc([C@@H](N)C(C)C)nn3)CC2)n1 (some centres not stated)	.	.	.	.	.	.
O=C(N[C@H]1CC[C@@H](CCn2cc(C3CC3)nn2)O[C@@H]1CO)c1cccnc1	.	.	.	.	.	.
CC(C)(C)c1cc(C(F)(F)F)n2ncc(-c3ccccc3)c2n1	.	.	.	.	.	.
COc1cc(/C=C2\SC(=Nc3ccc(Cl)c(C(=O)O)c3)NC2=O)c(Br)c(Br)c1O	.	.	.	.	25.8	.
COc1ccccc1-c1ccccc1[C@H]1[C@H](C#N)N(C(=O)C2CCC2)[C@H]1CO	.	/	.	50	.	.
CC1(c2nnnn2Cc2ccccc2)CCC(=O)N1CCOc1ccccc1 (configuration not stated)	.	/	.	92	/	.
CCCc1nc2ccccc2c(=O)n1/N=C/c1ccccc1O	/	57	/	/	/	/
O=C(C[C@H]1C=C[C@@H](NS(=O)(=O)c2ccccc2)[C@@H](CO)O1)NCc1ccccc1F	/	.	.	.	.	.
C[C@H]1CN([C@@H](C)CO)C(=O)Cc2cc(NC(=O)Nc3ccc4c(c3)OCO4)ccc2O[C@H]1CN(C)CC1CCCCC1	/	.	.	.	.	.
Cc1ccc(Cn2cc(CN3CC(N(C)C)CS3(=O)=O)nn2)cc1 (configuration not stated)	.	/	.	23	.	.
CO[C@@H]1CC[C@H]2CCN(C)C(=O)C[C@H](c3ccccc3)CN(C)C(=O)c3cc(C#N)ccc3OC[C@@H]1O2	.	.	.	51.7	.	.
O=C(N[C@@H]1CC[C@@H](CCn2cc(-c3ccccn3)nn2)O[C@@H]1CO)c1ccc(F)cc1	/	/	.	.	.	.
COC(=O)[C@H]1CN(C(=O)c2ccccc2)C(=O)N1	.	.	.	25	/	.
CC(C)[C@H]1C(=O)N[C@H](c2cccc(Cl)c2)CC=CC[C@@H](C)Oc2ccccc2C(=O)N1C (mixture of isomers)	.	/	.	/	/	/
CC(=O)n1cc(CO)c2ccccc21	/	.	/	35	.	.
COc1cccc(NC(=O)N[C@@H]2C=C[C@H](CC(=O)NCc3ccccn3)O[C@@H]2CO)c1	/	/	.	.	.	.
Cc1ccc(-c2cccc(CN3CCN(C(C)C)C(CCO)C3)c2)o1 (configuration not stated)	.	.	.	.	.	43
O=C(CCSc1ccc(Cl)cc1)NCc1ccncc1	.	.	.	.	.	.
O=C(Cn1cnc2c(NCc3ccccc3)ncnc21)NCc1ccc2c(c1)OCO2	.	.	.	.	27	.
C[C@@H]1CN([C@@H](C)CO)C(=O)c2ccccc2-c2ccccc2CO[C@H]1CN(C)S(=O)(=O)c1ccc(Cl)cc1	.	.	.	.	15.5	.
Cc1ccc(S(=O)(=O)N(C)C[C@@H]2Oc3ccc(NC(=O)CCCN(C)C)cc3C(=O)N([C@H](C)CO)C[C@H]2C)cc1	.	.	.	?	.	.
C/C=C/c1ccc2c(c1)O[C@H](CN(C)Cc1cccnc1)[C@@H](C)CN([C@H](C)CO)S2(=O)=O	/	.	.	.	.	.
COc1cccc(S(=O)(=O)N2CC[C@H]3[C@H](CO)Nc4ccc(C#Cc5ccccc5)cc4[C@H]32)c1	.	.	.	31	.	.
COC(=O)c1ccc(NC(=O)CSc2nn3c(=O)c(C)nnc3s2)cc1	.	60	.	.	.	.
C[C@@H]1CCCCO[C@H](CN(C)S(C)(=O)=O)[C@H](C)CN([C@@H](C)CO)C(=O)c2cc(NS(=O)(=O)c3ccc(Cl)cc3)ccc2O1	.	.	.	.	.	.

Screening data as filed in PubChem BioAssay.
